{"source": "ChEMBL document CHEMBL1129651", "about": "“3-Phenyl-substituted imidazo[1,5-alpha]quinoxalin-4-ones and imidazo[1,5-alpha]quinoxaline ureas that have high affinity at the GABAA/benzodiazepine receptor complex” (J Med Chem, 1996)", "key": {"[1]": {"biological_target": "GABA A receptor alpha-3/beta-2/gamma-2 (Rattus norvegicus) (UniProt P18508+P20236+P63138)", "experiment": "In vitro efficacy as change in chloride current against GABA-A alpha-3-beta-2-gamma-2 subunit expression", "type": "functional"}, "[2]": {"biological_target": "GABA-A receptor; anion channel", "experiment": "Binding affinity against benzodiazepine receptor (BzR) in rat cortical membranes determined by competition experiments with radiolabeled [3H]flunitrazepam (Fnz)", "type": "cell membranes"}, "Rattus norvegicus": {"test_system": "Rattus norvegicus", "experiment": "Ability to antagonize metrazole-induced seizures (clonic and tonic) in rats after intraperitoneal injection", "conditions": "ip"}, "[3]": {"biological_target": "GABA-A receptor; anion channel (Rattus norvegicus) (UniProt O09028+P15431+P18506+P18508+P19969+P20236+P23574+P23576+P28471+P28473+P30191+P62813+P63079+P63138+Q91ZM7+Q9ES14)"}, "Mus musculus [4]": {"species": "Mus musculus", "experiment": "Compound was tested for ethanol potentiation expressed as loss of righting reflex (anesthesia)", "type": "functional", "how_it_was_run": "(§1)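 Male CF-1 mice given 50% aqueous ethanol orally (7.5 mL/kg) plus test compound sc in 0.25% aqueous methyl cellulose (10 mL/kg). Tested 30 min later. Traction: hindlimb placed on wire within 10 s when suspended by forepaws. Righting: rolls onto feet within 10 s when released on its back. Six mice per dose; ED50s determined.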"}, "Mus musculus [5]": {"species": "Mus musculus", "experiment": "Compound was tested for ethanol potentiation expressed as the loss of traction response (muscle relaxation)", "type": "functional", "how_it_was_run": "as §1"}, "Mus musculus [6]": {"species": "Mus musculus", "experiment": "Antagonism of benzodiazepine traction in mice", "type": "functional", "how_it_was_run": "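Male CF-1 mice given triazolam 1 mg/kg ip together with test compound ip, starting at 100 mg/kg, in 0.25% aqueous methyl cellulose. Dose-response run on 0.5 log scale. Loss of traction scored 15 min later. Absence of the expected loss marks antagonism. ED50 taken from lower doses.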"}, "Mus musculus [7]": {"species": "Mus musculus", "experiment": "Compound was tested for Acute electroshock physical dependence activity (drug MA50/V122 MA50); No significant activity", "type": "functional", "how_it_was_run": "(§2)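 Male CF-1 mice, 10/group, dosed sc twice daily for 3 days (0800, then 2 times that dose at 1600). Flumazenil 2.5 mg/kg iv in 5% aqueous N,N-dimethylacetamide given 24 h after the last dose. 5 min later electroshock seizure threshold estimated by up-down method (0.05 log steps; transpinnal 0.6 ms pulses, 100 Hz, 0.2 s). Comparison is against a saline-treated, flumazenil-injected control group.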"}, "Mus musculus [8]": {"species": "Mus musculus", "experiment": "Compound was tested for acute electroshock physical dependence activity (drug MA50/V122 MA50); Active", "type": "functional", "how_it_was_run": "as §2"}}, "note": "pKi: −log10 of the molar value."}
{"smiles": "CC(C)n1c(=O)c2c(-c3cccc(C(F)(F)F)c3)ncn2c2ccccc21", "values": [{"measurement": "Cl - current change", "setting": "[1]", "result": 0.03}, {"measurement": "pKi", "setting": "[2]", "result": 6.73}, {"measurement": "ED50", "setting": "Rattus norvegicus", "result": "> 50", "unit": "mg/kg"}, {"measurement": "TBPS shift", "setting": "[3]", "result": 0.45}]}
{"smiles": "COc1ccc(-c2ncn3c2c(=O)n(C(C)C)c2c(Cl)cccc23)cc1", "values": [{"measurement": "ED50", "setting": "Mus musculus [4]", "result": "> 30", "unit": "mg/kg"}, {"measurement": "ED50", "setting": "Mus musculus [5]", "result": "> 30", "unit": "mg/kg"}, {"measurement": "Cl - current change", "setting": "[1]", "result": 1}, {"measurement": "pKi", "setting": "[2]", "result": 7.55}, {"measurement": "ED50", "setting": "Mus musculus [6]", "result": "> 30", "unit": "mg/kg"}, {"measurement": "Activity", "setting": "Mus musculus [7]", "result": 0.91}, {"measurement": "ED50", "setting": "Rattus norvegicus", "result": 1.3, "unit": "mg/kg"}, {"measurement": "TBPS shift", "setting": "[3]", "result": 1.04}]}
{"smiles": "CC(C)n1c(=O)c2c(-c3ccc(F)cc3)ncn2c2ccccc21", "values": [{"measurement": "ED50", "setting": "Mus musculus [4]", "result": "> 30", "unit": "mg/kg"}, {"measurement": "ED50", "setting": "Mus musculus [5]", "result": 14, "unit": "mg/kg"}, {"measurement": "Cl - current change", "setting": "[1]", "result": 0.45}, {"measurement": "pKi", "setting": "[2]", "result": 6.94}, {"measurement": "ED50", "setting": "Mus musculus [6]", "result": "> 30", "unit": "mg/kg"}, {"measurement": "Activity", "setting": "Mus musculus [7]", "result": 1}, {"measurement": "ED50", "setting": "Rattus norvegicus", "result": 30, "unit": "mg/kg"}, {"measurement": "TBPS shift", "setting": "[3]", "result": 0.58}]}
{"smiles": "COc1cccc(-c2ncn3c2c(=O)n(C(C)C)c2ccccc23)c1", "values": [{"measurement": "Cl - current change", "setting": "[1]", "result": 0.12}, {"measurement": "pKi", "setting": "[2]", "result": 6.68}, {"measurement": "ED50", "setting": "Rattus norvegicus", "result": "> 50", "unit": "mg/kg"}, {"measurement": "TBPS shift", "setting": "[3]", "result": 0.24}]}
{"smiles": "CC(C)n1c(=O)c2c(-c3ccc(F)cc3)ncn2c2ccc(Cl)cc21", "values": [{"measurement": "Cl - current change", "setting": "[1]", "result": 0.03}, {"measurement": "pKi", "setting": "[2]", "result": 5.77}, {"measurement": "ED50", "setting": "Rattus norvegicus", "result": "> 50", "unit": "mg/kg"}, {"measurement": "TBPS shift", "setting": "[3]", "result": 0.14}]}
{"smiles": "CC(C)n1c(=O)c2c(-c3noc(C4CC4)n3)ncn2c2ccccc21", "note": "[PANADIPLON]", "values": [{"measurement": "ED50", "setting": "Mus musculus [4]", "result": "> 30", "unit": "mg/kg"}, {"measurement": "ED50", "setting": "Mus musculus [5]", "result": 6.6, "unit": "mg/kg"}, {"measurement": "ED50", "setting": "Mus musculus [6]", "result": 1.7, "unit": "mg/kg"}, {"measurement": "Activity", "setting": "Mus musculus [7]", "result": 0.95}, {"measurement": "ED50", "setting": "Rattus norvegicus", "result": 1.6, "unit": "mg/kg"}]}
{"smiles": "COc1ccc(-c2ncn3c2CN(C(=O)N2CC(C)N(C)C(C)C2)c2ccccc2-3)cc1", "note": "(configuration not stated)", "values": [{"measurement": "pKi", "setting": "[2]", "result": 8.38}, {"measurement": "Activity", "setting": "Mus musculus [8]", "result": 0.6}, {"measurement": "ED50", "setting": "Mus musculus [6]", "result": "> 30", "unit": "mg/kg"}, {"measurement": "ED50", "setting": "Rattus norvegicus", "result": 0.8, "unit": "mg/kg"}, {"measurement": "TBPS shift", "setting": "[3]", "result": 0.27}]}
{"smiles": "CC(C)n1c(=O)c2c(-c3ccc(F)cc3)ncn2c2cccc(Cl)c21", "values": [{"measurement": "Cl - current change", "setting": "[1]", "result": 3.4}, {"measurement": "pKi", "setting": "[2]", "result": 7.84}, {"measurement": "ED50", "setting": "Rattus norvegicus", "result": 0.9, "unit": "mg/kg"}, {"measurement": "TBPS shift", "setting": "[3]", "result": 2.04}]}
